Test results reported in ChEMBL document CHEMBL5046320, “A Stepwise Targeting Curcumin Derivative, Ser@TPP@CUR, for Acute Kidney Injury” (ACS Med Chem Lett, 2022).
The source made the active and inactive calls. The rule behind the calls is not given here.

Columns and labels:
[1] = Drug distribution in kidney of acute kidney injured Balb/c mouse model assessed as increase in CUR level at 4 mg/kg, iv after 2 hrs of administration by IVIS Lumina III analysis; type: ADME, organism-based; conditions: in vivo
In short: (§1)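 Normal or AKI mice given intravenous dose (CUR, 4 mg/kg); heart, lung, liver, spleen and kidney imaged ex vivo 2 h later on IVIS Lumina III; tissue distribution as mean ± SD, n = 6.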

HK-2 [2] = assay: Nephroprotective activity against LPS induced human HK-2 cells assessed as increase in cell viability at 3 ug/ml incubated for 24 hrs by MTT assay relative to control; type: functional; conditions: dose 3 µg/ml
In short: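 HK-2 cells exposed to 15 μg/mL LPS for 24 h; viability assessed by MTT assay; n = 6.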

[3] = Drug uptake in LPS stimulated human HK-2 cells pretreated with LPS for 12 hrs followed by compound addition incubated for 2 to 6 hrs by inversed fluorescence microscope analysis; type: ADME, cell-based; conditions: time 2-6 hrs
In short: (§2)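 HK-2 cells with or without LPS treatment incubated with compound for 2.0 and 6.0 h; uptake imaged by fluorescence microscopy; flow cytometry at 2.0 h.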

Mus musculus [4] = assay: Antioxidant activity against LPS-induced acute kidney injured Balb/c mouse mitochondrial fraction of kidney assessed as reduction of H2O2 generation at 4 mg/kg,iv by Amplex Red dye Hydrogen Peroxide assay; type: functional, organism-based; conditions: Mitochondria
In short: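 Mitochondria isolated intact from renal tissue of LPS-induced AKI mice; H₂O₂ production measured with Amplex Red H₂O₂/peroxidase detection kit after treatment at CUR 4 mg/kg; n = 6.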

HK-2 [5] = assay: Induction of apoptosis in LPS-induced HK-2 cells assessed as inhibition of cleaved caspase-9 protein expression pretreated with LPS followed by compound addition incubated for 24 hrs by immunoblotting analysis; type: functional, cell-based; conditions: Homo sapiens
In short: (§3)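 LPS-treated HK-2 cells; cytochrome c in mitochondrial and cytosolic fractions, cleaved caspase-9 and cleaved caspase-3 detected by immunoblot, normalised to β-actin; mean ± SD, n = 3.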

[6] = Drug uptake in human HK-2 cells incubated for 2 to 6 hrs by inversed fluorescence microscope analysis; type: ADME, cell-based; conditions: time 2-6 hrs; in short: as §2
[7] = Drug distribution in kidney of Balb/c mouse model assessed as increase in CUR level at 4 mg/kg, iv after 2 hrs of administration by IVIS Lumina III analysis; type: ADME, organism-based; conditions: in vivo; in short: as §1
HK-2 [8] = assay: Induction of apoptosis in LPS-induced HK-2 cells assessed as increase in mitochondrial cytochrome C protein expression pretreated with LPS followed by compound addition incubated for 24 hrs by immunoblotting analysis; type: functional, cell-based; conditions: Homo sapiens; in short: as §3
Kidney [9] = assay: Antioxidant activity against LPS-induced acute kidney injured Balb/c mouse model assessed as reduction of increased MDA level at 4 mg/kg,iv; type: functional, organism-based
In short: (§4)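 SOD, GSH and MDA levels determined in renal tissue of LPS-induced AKI mice after treatment at CUR 4 mg/kg; n = 6.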

Kidney [10] = assay: Antioxidant activity against LPS-induced acute kidney injured Balb/c mouse model assessed as increase in kidney superoxide dismutase level at 4 mg/kg,iv; type: functional, organism-based; in short: as §4
[11] = Drug uptake in LPS induced inflammation in human HK-2 cells assessed as decrease internalization in presence of Ser pretreated with LPS for 6 hr followed by compound addition incubated for 2 hr by flow cytometry; conditions: hk-2, 2 h
[12] = Drug distribution in kidney of acute kidney injured Balb/c mouse model assessed as KIM1 receptor mediated endocytosis at 4 mg/kg, iv by fluorescence imaging based assay; type: ADME, organism-based; conditions: in vivo
In short: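 Renal tissue of AKI mice examined by fluorescence imaging for colocalization of compound (green) with immunostained KIM-1 receptor (red); free CUR as control.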

[13] = Drug uptake in human HK-2 cells assessed as increase in fluorescence intensity pretreated with LPS for 12 hrs followed by compound addition incubated for 6 hrs by mitotracker red based inverted microscopic analysis; type: ADME, cell-based; conditions: hk-2, 6 h
In short: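 HK-2 cells co-stained with MitoTracker Red; mitochondrial colocalization of compound imaged by fluorescence microscopy; free CUR as control.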

HK-2 [14] = assay: Induction of apoptosis in LPS-induced HK-2 cells assessed as inhibition of cleaved caspase-3 protein expression pretreated with LPS followed by compound addition incubated for 24 hrs by immunoblotting analysis; type: functional, cell-based; conditions: Homo sapiens; in short: as §3
Kidney [15] = assay: Nephroprotective activity against acute kidney injured Balb/c mouse kidney assessed as decrease in disappeared and expanded tubular border brush at 4 mg/kg,iv by H and E staining based assay; type: functional, organism-based
In short: (§5)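 Renal tissue of AKI mice stained with H&E and examined by optical microscopy for tubular epithelial swelling, vacuolar degeneration and brush border loss; treatment at CUR 4 mg/kg.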

HK-2 [16] = assay: Antioxidant activity in human HK-2 cells assessed as reduction in LPS induced mitochondrial reactive oxygen species generation at 7.16 ug/ml pretreated with LPS for 24 hr followed by compound addition incubated for 2 hr by MitoSOX staining based inverted fluorescent microscopic analysis; type: functional, cell-based; conditions: dose 7.16 µg/ml
In short: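 LPS-treated HK-2 cells exposed to test agent (7.16 μg/mL); mitochondrial superoxide visualised with MitoSOX Red indicator by fluorescence imaging.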

[17] = Drug uptake in LPS stimulated human HK-2 cells pretreated with LPS for 12 hrs followed by compound addition incubated for 2 to 6 hrs by flow cytometry method; type: ADME, cell-based; conditions: time 2-6 hrs; in short: as §2
Kidney [18] = assay: Antioxidant activity against acute kidney injured Balb/c mouse kidney assessed as reduction of nitrotyrosine expression at 4 mg/kg,iv by immunohistochemistry analysis; type: functional, organism-based
In short: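 Renal sections from AKI mice stained by immunohistochemistry for nitrotyrosine after treatment at CUR 4 mg/kg; scale bar 50 μm.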

HK-2 [19] = assay: Antioxidant activity in human HK-2 cells assessed as reduction in LPS induced intracellular nitrotyrosine expression level pretreated with LPS for 24 hr followed by compound addition incubated for 2 hr by fluorescence imaging based assay; type: functional, cell-based
Kidney [20] = assay: Anti-inflammatory activity against LPS-induced acute kidney injured Balb/c mouse model assessed as reduction in kidney IL-6 level at 4 mg/kg,iv by ELISA; type: functional, organism-based
In short: (§6)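 TNF-α and IL-6 measured by ELISA in renal tissue of LPS-induced AKI mice after CUR-based treatment (CUR, 4 mg/kg); n = 6.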

Kidney [21] = assay: Antioxidant activity against LPS-induced acute kidney injured Balb/c mouse model assessed as increase in kidney GSH level at 4 mg/kg,iv; type: functional, organism-based; in short: as §4
Kidney [22] = assay: Nephroprotective activity against acute kidney injured Balb/c mouse kidney assessed as decrease in vacuolar degeneration at 4 mg/kg,iv by H and E staining based assay; type: functional, organism-based; in short: as §5
Mus musculus [23] = assay: Nephroprotective activity against LPS-induced acute kidney injured Balb/c mouse model assessed as reduction in serum creatinine level at 4 mg/kg,iv by automatic biochemical analysis; type: functional, organism-based
In short: (§7)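 Scr and BUN measured on automatic biochemical analyzer 24 h after administration (CUR, 4 mg/kg) to LPS-induced AKI mice; n = 6.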

Kidney [24] = assay: Anti-inflammatory activity against LPS-induced acute kidney injured Balb/c mouse model assessed as reduction in kidney TNF alpha level at 4 mg/kg,iv by ELISA; type: functional, organism-based; in short: as §6
HK-2 [25] = assay: Induction of apoptosis in LPS-induced human HK-2 cells assessed as inhibition of cytochrome c protein expression pretreated with LPS followed by compound addition incubated for 24 hrs by immunoblotting analysis; type: functional, cell-based; in short: as §3
Kidney [26] = assay: Nephroprotective activity against acute kidney injured Balb/c mouse kidney assessed as decrease in swollen tubular epithelial cells at 4 mg/kg,iv by H and E staining based assay; type: functional, organism-based; in short: as §5
Mus musculus [27] = assay: Nephroprotective activity against LPS-induced acute kidney injured Balb/c mouse model assessed as reduction in blood urea nitrogen level at 4 mg/kg,iv by automatic biochemical analysis; type: functional, organism-based; in short: as §7

In the case of `COc1cc(/C=C/C(=O)CC(=O)/C=C/c2ccc(OC(=O)C(N)CO)c(OC)c2)ccc1OC(=O)CCCC[P+](c1ccccc1)(c1ccccc1)c1ccccc1.[Br-]` (configuration not stated), the Drug uptake [1] is reported as “Active”, the Activity (HK-2 [2]) is reported as 40% and the Drug uptake [3] is reported as “Active”. For the same compound, the Activity (Mus musculus [4]) was “Active”, the Activity (HK-2 [5]) was “Active” and the Drug uptake [6] was “Not Active”. For the same compound, the Drug uptake [7] was “Not Active”, the Activity (HK-2 [8]) was “Active” and the Activity (Kidney [9]) was “Active”. The Activity (Kidney [10]) was “Active”, the Drug uptake [11] was “Active” and the Drug uptake [12] was “Active”. For the same compound, the Drug uptake [13] was “Active”, the Activity (HK-2 [14]) was “Active” and the Activity (Kidney [15]) was “Active”. The Activity (HK-2 [16]) was “Active”, the Drug uptake [17] was “Active” and the Activity (Kidney [18]) was “Active”. For the same compound, the Activity (HK-2 [19]) was “Active”, the Activity (Kidney [20]) was “Active” and the Activity (Kidney [21]) was “Active”. For the same compound, the Activity (Kidney [22]) was “Active”, the Activity (Mus musculus [23]) was “Active” and the Activity (Kidney [24]) was “Active”. The Activity (HK-2 [25]) was “Active”, the Activity (Kidney [26]) was “Active” and the Activity (Mus musculus [27]) was “Active”.
